Measurements: ChEMBL document CHEMBL1833940, “Discovery of 3-(2,6-dichloro-3,5-dimethoxy-phenyl)-1-{6-[4-(4-ethyl-piperazin-1-yl)-phenylamino]-pyrimidin-4-yl}-1-methyl-urea (NVP-BGJ398), a potent and selective inhibitor of the fibroblast growth factor receptor family of receptor tyrosine kinase” (J Med Chem, 2011)
The source made the active and inactive calls. The calls are words filed in the database; no cut-off is given here.

What was measured:
[1] = target: Serine/threonine-protein kinase N1 (Homo sapiens, UniProt Q16512); assay: Inhibition of recombinant PKN1
How it was run: (§1)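 Purified recombinant kinases under optimized conditions with peptide substrates. ATP was set at each kinase's Km. Phosphorylation was read by microfluidic mobility-shift separation of substrate and product; IC50 determined.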

[2] = test system: Rattus norvegicus; assay: Inhibition of FGFR autophosphorylation in RT112 tumour bearing nude Rowett rat assessed as decrease in pMAPK concentration at 4.25 mg/kg, po administered as a single dose by Western blot analysis; assay type: functional, organism-based; parameters: dose 4.25 mg/kg
How it was run: (§2)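 RT112 subcutaneous xenografts in female nude Rowett rats (n = 4). Single oral gavage of the monophosphate salt at 4.25 or 8.51 mg/kg (free base equivalents) in acetic acid–acetate buffer pH 4.6/PEG300 (1:1). Tumors were collected at time points up to 24 h, frozen, homogenized and lysed. Western blots probed pFRS2(Tyr196) and pMAPK, with total FRS2, total MAPK or β-tubulin as loading controls.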

[3] = target: Insulin-like growth factor 1 receptor (Homo sapiens, UniProt P08069); assay: Inhibition of recombinant IGF1R; how it was run: as §1
Sequence of Insulin-like growth factor 1 receptor (P08069 31-736 limits assumed): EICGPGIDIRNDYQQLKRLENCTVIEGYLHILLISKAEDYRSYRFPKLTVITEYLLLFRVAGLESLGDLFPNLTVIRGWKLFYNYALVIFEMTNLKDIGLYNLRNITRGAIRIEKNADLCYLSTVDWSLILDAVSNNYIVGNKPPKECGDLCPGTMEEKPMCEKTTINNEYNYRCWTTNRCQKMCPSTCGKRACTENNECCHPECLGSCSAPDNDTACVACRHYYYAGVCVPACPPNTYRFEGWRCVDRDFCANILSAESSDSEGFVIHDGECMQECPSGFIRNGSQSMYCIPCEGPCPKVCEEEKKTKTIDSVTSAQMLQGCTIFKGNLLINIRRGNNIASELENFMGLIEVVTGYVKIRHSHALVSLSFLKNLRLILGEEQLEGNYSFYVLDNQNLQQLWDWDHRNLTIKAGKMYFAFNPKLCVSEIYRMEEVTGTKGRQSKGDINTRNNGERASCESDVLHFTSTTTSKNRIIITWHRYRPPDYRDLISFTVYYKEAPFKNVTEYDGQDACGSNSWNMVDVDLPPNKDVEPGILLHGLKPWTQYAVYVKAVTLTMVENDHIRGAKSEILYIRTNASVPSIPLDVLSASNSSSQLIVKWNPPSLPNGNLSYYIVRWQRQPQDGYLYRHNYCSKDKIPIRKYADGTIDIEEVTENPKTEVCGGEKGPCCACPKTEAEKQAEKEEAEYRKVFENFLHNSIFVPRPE
Sequence of Insulin-like growth factor 1 receptor (P08069 741-1367 limits assumed): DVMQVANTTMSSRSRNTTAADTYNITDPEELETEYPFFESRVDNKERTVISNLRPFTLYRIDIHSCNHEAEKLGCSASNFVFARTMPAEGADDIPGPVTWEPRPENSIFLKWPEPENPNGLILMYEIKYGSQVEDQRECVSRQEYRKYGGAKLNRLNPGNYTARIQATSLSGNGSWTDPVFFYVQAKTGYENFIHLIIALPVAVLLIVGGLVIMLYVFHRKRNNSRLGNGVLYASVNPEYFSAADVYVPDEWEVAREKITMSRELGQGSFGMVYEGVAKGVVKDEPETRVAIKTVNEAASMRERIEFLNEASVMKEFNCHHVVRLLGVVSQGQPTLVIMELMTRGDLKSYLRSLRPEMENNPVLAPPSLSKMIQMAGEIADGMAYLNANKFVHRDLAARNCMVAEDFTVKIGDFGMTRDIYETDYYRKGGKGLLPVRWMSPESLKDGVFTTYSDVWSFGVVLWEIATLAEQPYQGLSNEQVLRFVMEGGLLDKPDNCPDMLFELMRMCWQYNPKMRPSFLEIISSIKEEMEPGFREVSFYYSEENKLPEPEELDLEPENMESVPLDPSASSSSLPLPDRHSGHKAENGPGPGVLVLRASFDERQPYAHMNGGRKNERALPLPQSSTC

[4] = Tmax in tumor of RT112/luc1 cells implanted athymic nude mouse at 20 mg/kg, po by LC/MS/MS analysis; assay type: ADME, organism-based, Neoplasm; parameters: dose 20 mg/kg, route oral
How it was run: (§3)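 Female athymic nude mice carrying subcutaneous RT112/luc1 tumors (ca. 300–400 mm3). Dosing was 5 mg/kg iv by tail vein in NMP/PEG200 (1:9) or 20 mg/kg by oral gavage as a suspension in PEG300/D5W (2:1). Groups (n = 4) were sacrificed from 0.083 to 24 h. Plasma and tumor were measured by LC-MS/MS (LOQ 5 ng/mL, 10 ng/g). Noncompartmental analysis used the linear trapezoidal AUC; F was calculated from dose-normalized AUC.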

[5] = Volume of distribution at steady state in Wistar rat at 5 mg/kg, iv by LC-MS/MS analysis; assay type: ADME, organism-based; parameters: dose 5 mg/kg, route intravenous; conditions: in vivo, read-out: Vdss
How it was run: (§4)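 Female Wistar rats received 5 mg/kg iv into the femoral vein in NMP/PEG200 (1:9), or the monophosphate salt orally at 10 mg/kg (free base) in acetate buffer pH 4.6/PEG300. Serial sublingual plasma samples were taken from 0.083 to 24 h.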

[6] = target: Tyrosine-protein kinase JAK2 (Homo sapiens, UniProt O60674); assay: Inhibition of recombinant JAK2
How it was run: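 Purified recombinant kinases were tested under optimized conditions with peptide substrates. ATP was set at each kinase's Km. Phosphorylation was read out by microfluidic mobility shift, and IC50 values were determined.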

[7] = Tmax in Wistar rat at 10 mg/kg, po by LC-MS/MS analysis; assay type: ADME, organism-based; parameters: dose 10 mg/kg, route oral; conditions: in vivo; how it was run: as §4
[8] = Tmax in tumor of RT112/luc1 cells implanted athymic nude mouse at 5 mg/kg, iv by LC/MS/MS analysis; assay type: ADME, organism-based, Neoplasm; parameters: dose 5 mg/kg, route intravenous; how it was run: as §3
[9] = test system: Rattus norvegicus; assay: Inhibition of FGFR autophosphorylation in RT112 tumour bearing po dosed nude Rowett rat assessed as decrease in pFRS2 concentration administered as a single dose by Western blot analysis; assay type: functional, organism-based; how it was run: as §2
[10] = test system: Rattus norvegicus; assay: Dose normalized AUC in Wistar rat at 10 mg/kg, po by LC-MS/MS analysis; assay type: ADME, organism-based; parameters: dose 10 mg/kg, route oral; conditions: in vivo
How it was run: (§5)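 Female Wistar rats received either an iv femoral-vein dose of 5 mg/kg in NMP/PEG200 (1:9) or an oral dose of monophosphate salt at 10 mg/kg (free base) in acetate buffer pH 4.6/PEG300. Plasma was sampled by sublingual bleeding at 0.083–24 h (n = 4 staggered, or n = 3–4 serial). Plasma levels were measured by LC-MS/MS (LOQ 10 ng/mL).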

[11] = target: Phosphatidylinositol 4,5-bisphosphate 3-kinase catalytic subunit delta isoform (Homo sapiens, UniProt O00329); assay: Inhibition of recombinant PI3Kdelta by luminescent kinase assay
[12] = test system: Plasma; assay: Dose normalized AUC in plasma of RT112/luc1 cells implanted athymic nude mouse at 5 mg/kg, iv by LC/MS/MS analysis; assay type: ADME, organism-based; parameters: dose 5 mg/kg, route intravenous; conditions: in vivo
How it was run: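 Female athymic nude mice carried subcutaneous RT112/luc1 tumors (5×10^6 cells, 50% Matrigel; about 300–400 mm3). Dosing was either 5 mg/kg iv by tail vein in NMP/PEG200 (1:9) or 20 mg/kg oral suspension in PEG300/D5W (2:1). Groups of mice (n = 4) were sacrificed at 0.083–24 h. Plasma and tumor levels were measured by LC-MS/MS (LOQ 5 ng/mL, 10 ng/g).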

[13] = Inhibition of LCK-B-mediated proliferation of mouse BAF3 cells transformed with Tel-kinase construct; assay type: cell-based
How it was run: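 Murine BaF3 cells made IL-3-independent by a Tel-kinase fusion were grown in RPMI-1640 with 10% FBS. Cells were seeded at 4250 per well with DMSO-diluted compound and incubated 48 h at 37 °C. Viability was read by Bright-Glo luminescence.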

[14] = test system: BaF3; assay: Antiproliferative activity against mouse wild type BAF3 cells assessed as decrease in cell viability by luminescence-based assay
How it was run: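 IL-3-independent BaF3 or BaF3 Tel-TK cells were grown in RPMI-1640 with 10% FBS and seeded at 4250 cells/well in 384-well plates. Compound serially diluted in DMSO was pin-transferred, followed by 48 h at 37 °C, 5% CO2. Viability was read by Bright-Glo luciferase luminescence.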

[15] = test system: UMUC3; assay: Antiproliferative activity against human UM-UC-3 cells after 72 hrs; assay type: functional, cell-based; conditions: UMUC3, 72 h
How it was run: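 Bladder cancer lines from ATCC or DSMZ were seeded in 96-well plates (RT4, RT112 at 8500 cells/well; others at 5000 cells/well) in growth medium. Compound dilutions or DMSO were added 24 h later and incubated 72 h. Cells were fixed with glutaraldehyde, stained with 0.05% methylene blue and eluted with 3% HCl, then OD650 nm was read.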

[16] = target: Serine/threonine-protein kinase WNK1 (Homo sapiens, UniProt Q9H4A3); assay: Inhibition of recombinant WNK1; how it was run: as §1
Sequence of Serine/threonine-protein kinase WNK1 (Q9H4A3 whole entry, canonical isoform): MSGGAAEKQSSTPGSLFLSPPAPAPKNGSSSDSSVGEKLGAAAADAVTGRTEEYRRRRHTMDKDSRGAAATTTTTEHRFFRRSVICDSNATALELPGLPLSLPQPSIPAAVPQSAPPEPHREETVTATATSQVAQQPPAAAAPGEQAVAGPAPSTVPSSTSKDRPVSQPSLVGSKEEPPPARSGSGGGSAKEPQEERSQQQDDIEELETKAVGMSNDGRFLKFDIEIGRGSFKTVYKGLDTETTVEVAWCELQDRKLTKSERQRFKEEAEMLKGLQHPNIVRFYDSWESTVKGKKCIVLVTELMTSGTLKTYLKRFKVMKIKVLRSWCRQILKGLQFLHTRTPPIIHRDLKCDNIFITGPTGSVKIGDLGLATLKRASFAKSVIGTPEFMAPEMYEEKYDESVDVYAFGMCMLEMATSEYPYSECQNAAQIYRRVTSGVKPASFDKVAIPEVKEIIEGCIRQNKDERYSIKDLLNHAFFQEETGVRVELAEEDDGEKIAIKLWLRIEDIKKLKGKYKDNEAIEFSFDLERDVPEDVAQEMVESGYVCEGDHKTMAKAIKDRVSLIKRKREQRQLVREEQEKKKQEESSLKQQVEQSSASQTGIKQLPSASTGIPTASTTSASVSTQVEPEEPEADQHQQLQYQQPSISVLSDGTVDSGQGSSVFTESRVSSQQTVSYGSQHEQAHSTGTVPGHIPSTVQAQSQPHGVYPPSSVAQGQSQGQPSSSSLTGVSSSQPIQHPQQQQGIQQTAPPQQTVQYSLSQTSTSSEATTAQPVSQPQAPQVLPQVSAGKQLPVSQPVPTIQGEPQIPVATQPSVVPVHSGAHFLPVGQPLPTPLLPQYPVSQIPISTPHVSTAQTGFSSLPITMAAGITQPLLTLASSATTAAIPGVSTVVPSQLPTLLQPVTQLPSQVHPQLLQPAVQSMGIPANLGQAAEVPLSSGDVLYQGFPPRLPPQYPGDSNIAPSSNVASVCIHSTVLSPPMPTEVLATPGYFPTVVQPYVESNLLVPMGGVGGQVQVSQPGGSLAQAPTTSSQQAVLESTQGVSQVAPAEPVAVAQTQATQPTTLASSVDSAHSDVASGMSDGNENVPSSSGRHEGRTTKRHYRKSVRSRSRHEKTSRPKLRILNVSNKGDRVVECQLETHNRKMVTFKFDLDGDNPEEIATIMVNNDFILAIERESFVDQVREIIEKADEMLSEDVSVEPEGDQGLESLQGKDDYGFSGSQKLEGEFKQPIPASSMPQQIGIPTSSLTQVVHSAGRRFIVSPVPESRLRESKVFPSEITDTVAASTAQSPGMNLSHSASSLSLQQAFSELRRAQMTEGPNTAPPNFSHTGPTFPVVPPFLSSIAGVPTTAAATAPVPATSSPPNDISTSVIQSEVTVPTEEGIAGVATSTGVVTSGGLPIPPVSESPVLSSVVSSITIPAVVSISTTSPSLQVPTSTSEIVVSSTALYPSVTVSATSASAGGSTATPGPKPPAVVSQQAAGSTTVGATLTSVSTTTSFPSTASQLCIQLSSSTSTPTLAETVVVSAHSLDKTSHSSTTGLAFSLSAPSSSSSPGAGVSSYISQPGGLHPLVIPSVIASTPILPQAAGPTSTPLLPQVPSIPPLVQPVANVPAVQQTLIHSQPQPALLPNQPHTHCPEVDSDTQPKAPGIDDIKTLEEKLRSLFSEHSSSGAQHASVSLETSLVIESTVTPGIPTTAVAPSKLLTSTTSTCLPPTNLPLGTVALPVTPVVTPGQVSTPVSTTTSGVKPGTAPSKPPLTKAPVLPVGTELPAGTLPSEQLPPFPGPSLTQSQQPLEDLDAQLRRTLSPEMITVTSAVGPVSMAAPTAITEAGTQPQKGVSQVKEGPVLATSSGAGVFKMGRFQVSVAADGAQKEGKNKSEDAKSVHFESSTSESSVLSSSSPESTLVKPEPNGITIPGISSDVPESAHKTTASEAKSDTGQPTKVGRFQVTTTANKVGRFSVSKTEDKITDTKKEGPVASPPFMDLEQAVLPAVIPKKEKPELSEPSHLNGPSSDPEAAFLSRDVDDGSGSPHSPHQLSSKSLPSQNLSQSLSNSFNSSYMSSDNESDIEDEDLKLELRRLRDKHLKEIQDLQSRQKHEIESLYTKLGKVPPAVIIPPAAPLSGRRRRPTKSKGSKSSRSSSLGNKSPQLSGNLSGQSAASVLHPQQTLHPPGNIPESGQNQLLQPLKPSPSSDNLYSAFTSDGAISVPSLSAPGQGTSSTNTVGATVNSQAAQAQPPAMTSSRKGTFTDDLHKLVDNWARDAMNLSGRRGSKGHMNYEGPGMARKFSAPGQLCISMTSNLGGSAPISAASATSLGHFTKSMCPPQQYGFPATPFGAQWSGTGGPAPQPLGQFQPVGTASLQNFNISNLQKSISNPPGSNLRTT

[17] = target: Phosphatidylinositol 4,5-bisphosphate 3-kinase catalytic subunit alpha isoform (Homo sapiens, UniProt P42336); assay: Inhibition of recombinant PI3Kalpha
[18] = target: Receptor tyrosine-protein kinase erbB-4 (Homo sapiens, UniProt Q15303); assay: Inhibition of recombinant ERBB4; how it was run: as §1
[19] = test system: Tumour; assay: Drug uptake in tumour of nude Rowett rat bearing human RT112 cells at 8.51 mg/kg, po administered as a single dose after 24 hrs by LC-MS/MS analysis; assay type: ADME, organism-based, Neoplasm, RT-112; parameters: dose 8.51 mg/kg, route oral; conditions: in vivo
How it was run: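 Nude Rowett rats bearing subcutaneous RT112 tumors (n = 4) received a single gavage of monophosphate salt at 4.25 or 8.51 mg/kg free base in acetate buffer pH 4.6/PEG300. Tumors were collected at intervals after dosing, frozen and homogenized in an equal volume of ice-cold PBS. Compound levels were measured by LC-MS/MS (LOQ 3 ng/mL).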

[20] = Cmax in Wistar rat at 10 mg/kg, po by LC-MS/MS analysis; assay type: ADME, organism-based; parameters: dose 10 mg/kg, route oral; conditions: in vivo; how it was run: as §5
[21] = target: Cytochrome P450 2C19 (Homo sapiens, UniProt P33261); assay: Inhibition of CYP2C19 using CEC as substrate; assay type: ADME
Sequence of Cytochrome P450 2C19 (P33261 whole entry, canonical isoform): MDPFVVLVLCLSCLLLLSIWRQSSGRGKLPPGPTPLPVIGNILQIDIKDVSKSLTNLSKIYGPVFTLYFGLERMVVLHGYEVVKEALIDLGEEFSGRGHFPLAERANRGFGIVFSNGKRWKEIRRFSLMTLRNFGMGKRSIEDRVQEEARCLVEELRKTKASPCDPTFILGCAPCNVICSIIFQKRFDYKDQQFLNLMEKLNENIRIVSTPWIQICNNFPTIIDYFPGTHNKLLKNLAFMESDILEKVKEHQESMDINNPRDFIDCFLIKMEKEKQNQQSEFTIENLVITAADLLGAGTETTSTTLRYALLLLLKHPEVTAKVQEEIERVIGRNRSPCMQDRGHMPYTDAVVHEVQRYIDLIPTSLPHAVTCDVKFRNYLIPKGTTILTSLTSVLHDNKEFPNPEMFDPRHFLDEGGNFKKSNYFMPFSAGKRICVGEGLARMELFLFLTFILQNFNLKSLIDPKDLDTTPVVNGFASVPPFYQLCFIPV
How it was run: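 Human CYP450 inhibition was measured with isoform-specific fluorogenic probe substrates: CEC for 1A2 and 2C19, MFC for 2C9, AMMC for 2D6. Incubation was at 37 °C with an NADPH-regenerating system in 384-well format. Metabolite was quantified by fluorescence, and IC50 was obtained by curve fitting.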

IC50 [1]: > 10 µM
IC50 [3]: > 10 µM
Tmax [4]: 8 h
Vd [5]: 9.6 L/kg
IC50 [6]: > 10 µM
Tmax [7]: 4 h
Tmax [8]: 2 h
AUC/dose [10]: 0.25 µM·h
IC50 [11]: > 9 µM
AUC/dose [12]: 0.6 µM·h
IC50 [14]: 1.86 µM
IC50 [16]: > 10 µM
IC50 [17]: > 9 µM
IC50 [18]: > 10 µM
Drug uptake [19]: 0.32 nmol/g
Cmax [20]: 260 nM
IC50 [21]: > 10 µM
SMILES: CCN1CCN(c2ccc(Nc3cc(N(C)C(=O)Nc4c(Cl)c(OC)cc(OC)c4Cl)ncn3)cc2)CC1.O=P(O)(O)O [INFIGRATINIB PHOSPHATE]
inhibition [2]: Active
Activity [9]: Dose-dependent effect
IC50 [13]: 2.48 µM
IC50 [15]: > 3 µM
